Results from ChEMBL document CHEMBL1255462, “Antiviral activity of a small-molecule inhibitor of filovirus infection” (Antimicrob Agents Chemother, 2010).
Calls of active or inactive are those of the source. No cut-off for these calls is given here.

Assays:
[1] = Cytotoxicity against human Hep2 cells after 72 hrs; format: cell-based, HEp-2
Outline: (§1)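 Confluent monolayers were treated in triplicate with serially diluted compound at 0.0018 to 320 µM for 72 h. Viability was read by CellTiter Glo luminescence, and CC50 was determined.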

Ebolavirus [2] = experiment: Antiviral activity against Ebola-like viruses infected in C57BL/6 mouse assessed as serum aspartate aminotransferase at 10 mg/kg, ip after 24 hrs measured on 6 days postinfection; format: functional; conditions: route intraperitoneal
Outline: (§2)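 C57BL/6 mice received 10 mg/kg i.p. in saline, or vehicle, 24 h postinfection. Five mice per group were sacrificed on days 2, 4 and 6. Serum was frozen at -70°C until all samples were collected, then assayed for ALT, AST and ALP (U/liter). Values are group means compared with vehicle.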

[3] = Antiviral activity against Lake Victoria marburgvirus - Ravn in overnight pretreated african green monkey Vero E6 cells after 48 hrs by standard virus yield reduction assay; format: functional, cell-based; conditions: Kenya, 1987, Vero
Ebolavirus [4] = experiment: Antiviral activity against Sudan ebolavirus expressing GFP in african green monkey Vero E6 cells after 48 hrs by standard plaque assay; format: functional, cell-based; conditions: Orthoebolavirus
[5] = Cytotoxicity against human PBMC after 72 hrs; format: cell-based; conditions: PBMC (peripheral blood mononuclear cells)
Ebolavirus [6] = experiment: Antiviral activity against Ebola-like viruses infected in C57BL/6 mouse kidney assessed as reduction in viral burden at 10 mg/kg, ip single dose; format: functional; conditions: route intraperitoneal
Ebolavirus [7] = experiment: Antiviral activity against Zaire ebolavirus expressing GFP in african green monkey Vero E6 cells after 48 hrs by standard plaque assay; format: functional, cell-based
[8] = Antiviral activity against Lake Victoria marburgvirus - Ci67 in overnight pretreated african green monkey Vero E6 cells at 10 uM after 48 hrs by standard virus yield reduction assay; format: functional; parameters: scale not given: the % may be the effect or the level left
Ebolavirus [9] = experiment: Antiviral activity against Ebola-like viruses infected in C57BL/6 mouse assessed as serum alkaline phosphatase at 10 mg/kg, ip after 24 hrs measured on 6 days postinfection; format: functional; conditions: route intraperitoneal; outline: as §2
[10] = Cytotoxicity against african green monkey Vero E6 cells after 72 hrs; format: cell-based; conditions: chlorocebus sabaeus; outline: as §1
Marburgvirus [11] = experiment: Antiviral activity against Marburgvirus infected in BALB/C mouse assessed as protection against virus challenge at 5 mg/kg, ip administered 1 day postinfection; format: functional; conditions: route intraperitoneal
Outline: (§3)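 Compound given once i.p. in 0.9% saline at day 1 postinfection, with vehicle-treated controls. Health and mortality recorded twice daily for 14 days. Animals surviving 14 days were scored as protected, and survival curves were compared by Kaplan-Meier analysis.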

Ebolavirus [12] = experiment: Antiviral activity against Ebola-like viruses infected in C57BL/6 mouse assessed as serum aspartate aminotransferase at 10 mg/kg, ip after 24 hrs measured on 2 days postinfection; format: functional; conditions: route intraperitoneal; outline: as §2
Ebolavirus [13] = experiment: Antiviral activity against Ebola-like viruses infected in C57BL/6 mouse assessed as serum alanine aminotransferase at 10 mg/kg, ip after 24 hrs measured on 4 days postinfection; format: functional; conditions: route intraperitoneal; outline: as §2
Ebolavirus [14] = experiment: Antiviral activity against Ebola-like viruses infected in C57BL/6 mouse assessed as serum alanine aminotransferase at 10 mg/kg, ip after 24 hrs measured on 2 days postinfection; format: functional; conditions: route intraperitoneal; outline: as §2
Mus musculus [15] = experiment: Toxicity in Ebola-like viruses infected in C57BL/6 mouse spleen assessed as mild lymphocytolysis at 10 mg/kg, ip single dose measured after 4 days; format: organism-based; parameters: dose 10 mg/kg, route intraperitoneal; conditions: in vivo, 96 h
[16] = Antiviral activity against Lake Victoria marburgvirus - Ravn in overnight pretreated african green monkey Vero E6 cells at 25 uM after 48 hrs by standard virus yield reduction assay; format: functional; parameters: scale not given: the % may be the effect or the level left
Marburgvirus [17] = experiment: Antiviral activity against Marburgvirus infected in BALB/C mouse assessed as protection against virus challenge at 10 mg/kg, ip measured for 14 days; format: functional, organism-based; parameters: dose 10 mg/kg; outline: as §3
Ebolavirus [18] = experiment: Antiviral activity against Zaire ebolavirus expressing GFP in african green monkey Vero E6 cells at >=0.8 uM after 48 hrs by standard plaque assay; format: functional
Ebolavirus [19] = experiment: Antiviral activity against Ebola-like viruses infected in C57BL/6 mouse assessed as serum alkaline phosphatase at 10 mg/kg, ip after 24 hrs measured on 4 days postinfection; format: functional; conditions: route intraperitoneal; outline: as §2
Ebolavirus [20] = experiment: Antiviral activity against Ebola-like viruses infected in C57BL/6 mouse assessed as increase in mouse survival at 5 mg/kg, ip single injection; format: functional; conditions: route intraperitoneal; outline: as §3
[21] = Antiviral activity against Lake Victoria marburgvirus - Ci67 in overnight pretreated african green monkey Vero E6 cells after 48 hrs by standard virus yield reduction assay; format: functional
Ebolavirus [22] = experiment: Antiviral activity against Ebola-like viruses infected in C57BL/6 mouse assessed as serum alkaline phosphatase at 10 mg/kg, ip after 24 hrs measured on 2 days postinfection; format: functional; conditions: route intraperitoneal; outline: as §2
[23] = Cytotoxicity against human A549 cells after 72 hrs; format: cell-based; outline: as §1
[24] = Cytotoxicity against human HEK293 cells after 72 hrs; format: cell-based; outline: as §1
Ebolavirus [25] = experiment: Antiviral activity against Ebola-like viruses infected in C57BL/6 mouse assessed as serum alanine aminotransferase at 10 mg/kg, ip after 24 hrs measured on 6 days postinfection; format: functional; conditions: route intraperitoneal; outline: as §2
Mus musculus [26] = experiment: Toxicity in Ebola-like viruses infected in C57BL/6 mouse assessed as mild hepatitis with hepatocellular necrosis at 10 mg/kg, ip single dose measured after 4 days; format: organism-based; parameters: dose 10 mg/kg, route intraperitoneal; conditions: in vivo, 96 h
Ebolavirus [27] = experiment: Antiviral activity against Ebola-like viruses infected in C57BL/6 mouse spleen assessed as reduction in viral burden at 10 mg/kg, ip single dose; format: functional; conditions: route intraperitoneal
Ebolavirus [28] = experiment: Antiviral activity against Ebola-like viruses infected in C57BL/6 mouse assessed as serum aspartate aminotransferase at 10 mg/kg, ip after 24 hrs measured on 4 days postinfection; format: functional; conditions: route intraperitoneal; outline: as §2
[29] = Cytotoxicity against MDCK cells after 72 hrs; format: cell-based, Canis lupus familiaris; conditions: dog; outline: as §1
Ebolavirus [30] = experiment: Antiviral activity against Ebola-like viruses infected in C57BL/6 mouse liver assessed as reduction in viral burden at 10 mg/kg, ip single dose; format: functional; conditions: route intraperitoneal

Compound: N=C(N)c1ccc2oc(/C=C/c3nc4cc(C(=N)N)ccc4[nH]3)cc2c1
- CC50 at 72 h [1]: ≥ 50000 nM
- Activity (Ebolavirus [2]): 207 U/L
- EC50 [3]: 2500 nM
- EC50 (Ebolavirus [4]): 420 nM
- EC90 (Ebolavirus [4]): 960 nM
- CC50 at 72 h [5]: ≥ 50000 nM
- log10cfu (Ebolavirus [6]): 1
- Activity (Ebolavirus [7]): Dose-dependent effect
- EC50 (Ebolavirus [7]; Orthoebolavirus): 100 nM
- EC90 (Ebolavirus [7]; Orthoebolavirus): 330 nM
- Activity [8]: >90%
- Activity (Ebolavirus [9]): 67 U/L
- CC50 at 72 h [10]: ≥ 50000 nM
- Activity (Marburgvirus [11]): 40%
- Activity (Ebolavirus [12]): 237 U/L
- Activity (Ebolavirus [13]): 23 U/L
- Activity (Ebolavirus [14]): 148 U/L
- Activity (Mus musculus [15]): Toxic
- Activity [16]: >99.9%
- Activity (Marburgvirus [17]): Active
- inhibition (INH) (Ebolavirus [18]): >=0.8%
- Activity (Ebolavirus [19]): 65 U/L
- Activity (Ebolavirus [20]): 60%
- CC50 [21]: 2500 nM
- Activity (Ebolavirus [22]): 57 U/L
- CC50 at 72 h [23]: ≥ 50000 nM
- CC50 at 72 h [24]: ≥ 50000 nM
- Activity (Ebolavirus [25]): 87 U/L
- Activity (Mus musculus [26]): Toxic
- log10cfu (Ebolavirus [27]): 1
- Activity (Ebolavirus [28]): 54 U/L
- CC50 at 72 h [29]: ≥ 50000 nM
- log10cfu (Ebolavirus [30]): 1
